Measurements gathered from unrelated publications.
Lines come from different studies, so protocols differ.
Target: Serine/threonine-protein kinase PLK2 (PLK2, Homo sapiens, UniProt Q9NYY3)

CCC(=O)N[C@H]1CC[C@@H](C(=O)N(C)c2ccc(-c3nc4ccccc4o3)cc2)C1
remaining binding (cell-free assay; competition with immobilised ligand; 1 µM): 96%

O=C(c1ccc(Nc2nccc(-c3cc4ccccc4s3)n2)cc1)N1CCC(N2CCCC2)CC1
remaining binding (binding; competition with immobilised ligand; 1 µM): 96%

O=C(NCC1CCOCC1)c1n[nH]cc1NC(=O)c1c(F)cccc1F
remaining binding (binding; competition with immobilised ligand; 1 µM): 96%

N#Cc1ccc(Nc2ccc3[nH]c(=O)[nH]c3c2)c(Cl)c1
remaining binding (cell-free assay; competition with immobilised ligand; 1 µM): 86%

c1cncc(-c2cccc(Nc3nccc(NC4CCCCC4)n3)c2)c1
remaining binding (binding; competition with immobilised ligand; 10 µM): 100%

CN(c1nccc(-c2cnn3ncccc23)n1)C1CC1
remaining binding (binding; 1 µM): 88%

CCS(=O)(=O)c1cc2cc(C[C@@](O)(CC(C)(C)c3ccc(F)cc3C(N)=O)C(F)(F)F)[nH]c2cn1
remaining binding (cell-free assay; competition with immobilised ligand; 1 µM): 100%

c1cnn2ncc(-c3ccnc(N4CCC45COC5)n3)c2c1
remaining binding (binding; 1 µM): 87%

Cc1nc(C2CCN(C(=O)c3ccc(OC(F)(F)F)cc3N)CC2)c2ncc(N3CCN(C)CC3)cc2n1
remaining binding (cell-free assay; competition with immobilised ligand; 1 µM): 74%

CCN1CCN(Cc2ccc(C(=O)Nc3ccc(C)c(Oc4ccc5c(c4)CC(=O)N5)c3)cc2C(F)(F)F)CC1
remaining binding (binding; competition with immobilised ligand; 1 µM): 66%

O=C(c1ccc(Nc2ncc(Cl)c(-c3ccc(Cl)s3)n2)cc1)N1CCC(N2CCCC2)CC1
remaining binding (binding; competition with immobilised ligand; 1 µM): 47%

COc1cnc(Nc2cccc(S(N)(=O)=O)c2)nc1N1CCN(c2ccccc2)C(=O)C1
remaining binding (binding; competition with immobilised ligand; 1 µM): 80%

C[C@@H]1CCN(c2nccc(-c3cnn4ncccc34)n2)C1
remaining binding (binding; 1 µM): 88%

O=C(c1ccc(Nc2ncc(Cl)c(-c3cc4ccccc4s3)n2)cc1)N1CCC(N2CCCC2)CC1
remaining binding (binding; competition with immobilised ligand; 1 µM): 68%

CN(C)c1ncc(F)c(-c2cnn3ncccc23)n1
remaining binding (binding; 1 µM): 78%

Cc1c(NC(=O)c2cc(C(N)=O)nc3cc(F)ccc23)c(C(F)(F)F)nn1Cc1ccc(C(C)(C)C)cc1
remaining binding (cell-free assay; competition with immobilised ligand; 1 µM): 100%

CN(C)c1nccc(-c2cnn3ncccc23)n1
remaining binding (binding; 1 µM): 100%

CNC(=O)Nc1ccc2c(c1)CC[C@@]21OC(=O)N(CC(=O)N(Cc2ccc(F)cc2)[C@@H](C)C(F)(F)F)C1=O
remaining binding (cell-free assay; competition with immobilised ligand; 1 µM): 91%

Cc1cnn2ncc(-c3ccnc(N(C)C)n3)c2c1
remaining binding (binding; 1 µM): 94%

COc1cnc(Nc2cccc(S(N)(=O)=O)c2)nc1N1CCN(c2ccccc2)CC1
remaining binding (binding; competition with immobilised ligand; 1 µM): 94%
